Measurements: paper PMC6811699 (Stem Cells Translational Medicine, 2019)

Assays:
[1] = read-out: Reported neurite length IC50; literature values; cited from earlier work
patients = details: cited from earlier work
[2] = test system: induced sensory neuron cells (iSNs); assay: Resazurin reduction cell viability assay; assay type: cell-based; details: Homo sapiens, 48 h, read-out: Detected cell viability IC50
How it was run: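 iSNs were specified and matured, reseeded into 96‑well plates, and dosed 24 hours later. Compounds were given as four 10‑fold dilutions, 0.01–10 μM final, with 0.1% DMSO final, in quadruplicate wells, for 48 hours. Medium was then replaced with 10 μg/ml resazurin in snMat medium for 2 hours at 37°C, 5% CO₂. Fluorescence was read at 544/590 nm. There were three biological replicates, reported as mean ± SEM, and IC50 came from the dose–response.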

[3] = test system: induced sensory neuron cells (iSNs); assay: High-content imaging, neurite length analysis; assay type: cell-based, human; details: 48 hours, 0.01–10 μM, treated 24 hours after seeding
How it was run: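 iSNs from blood-derived neural precursors, specified (DAPT, SU5402, CHIR99021) then matured (BDNF, GDNF, NGF, NT-3, ascorbic acid, forskolin), reseeded to 96-well plates; dosed 24 h later, 10-fold dilutions, 0.01–10 μM, 0.1% DMSO final, quadruplicate wells, 48 h.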

iSNs = assay: Calcium imaging; assay type: cell-based, human; details: iSNs from adult nonmobilized PB, 30 μM α,β-meATP
How it was run: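 Mature iSNs were loaded with Fluo‑4‑AM for 1 hour at room temperature, then de‑esterified for 45 minutes. They were washed and kept in Hanks' balanced salt solution with 25 mM HEPES and 5.5 mM glucose. Agonists diluted in this buffer were applied at final 30 μM α,β‑meATP or 1 μM capsaicin to day‑7 iSNs in 96‑well plates. Peak calcium flux was recorded by epifluorescence microscopy with a xenon arc lamp.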

In the case of CC(C)C[C@H](NC(=O)[C@H](Cc1ccccc1)NC(=O)c1cnccn1)B(O)O [Bortezomib], the IC50 [1] is given as greater than 100000 nM, the NP incidence (patients) is given as 20–30% and the “Neurotoxic dose in patients” value (patients) is given as 30 mg/m^2. For the same compound, the IC50 [2] was 1000 nM and the “effect on neurite length / neurite degeneration” value [3] was “neurite degeneration only at the highest tested concentrations”.
For N.N.[Cl][Pt][Cl] [Cisplatin], the IC50 [1] is given as greater than 100000 nM, the NP incidence (patients) is given as 70–100% and the “effect on neurite length / neurite degeneration” value [3] is given as “reduced neurite length in the absence of cytotoxicity”.
In the case of COc1cc([C@@H]2c3cc4c(cc3[C@@H](O[C@@H]3O[C@@H]5CO[C@@H](C)O[C@H]5[C@H](O)[C@H]3O)[C@H]3COC(=O)[C@H]23)OCO4)cc(OC)c1O [Etoposide], the IC50 [1] is listed as 360 nM and the “effect on neurite length / neurite degeneration” value [3] is listed as “reduced neurite length in the absence of cytotoxicity”.
In the case of CC(=O)O[C@H]1C(=O)[C@@]2(C)[C@H]([C@H](OC(=O)c3ccccc3)[C@]3(O)C[C@H](OC(=O)[C@H](O)[C@@H](NC(=O)c4ccccc4)c4ccccc4)C(C)=C1C3(C)C)[C@]1(OC(C)=O)CO[C@@H]1C[C@@H]2O [Taxol, Paclitaxel], the IC50 [1] is given as 5.6 to 10 nM, the IC50 [2] is given as 7400 nM and the “effect on neurite length / neurite degeneration” value [3] is given as “reduced neurite length in the absence of cytotoxicity”.
For CC[C@]1(O)C[C@H]2CN(CCc3c([nH]c4ccccc34)[C@@](C(=O)OC)(c3cc4c(cc3OC)N(C=O)[C@H]3[C@@](O)(C(=O)OC)[C@H](OC(C)=O)[C@]5(CC)C=CCN6CC[C@]43[C@@H]65)C2)C1 [Vincristine], the NP incidence (patients) is listed as “Up to 20%”, the “Neurotoxic dose in patients” value (patients) is listed as 5–15 mg/m^2 and the IC50 [2] is listed as 600 nM. The “effect on neurite length / neurite degeneration” value [3] was “reduced neurite length in the absence of cytotoxicity”.
With Nc1ncnc2c1ncn2[C@@H]1O[C@H](COP(=O)(O)CP(=O)(O)OP(=O)(O)O)[C@@H](O)[C@H]1O [α,β‐meATP, α,β‐methylene‐ATP] the “cytosolic calcium response” value (iSNs) was “robust elevation of cytosolic calcium”.
